The source of these data is ChEMBL document CHEMBL4304816, “A Novel Biphenyl-based Chemotype of Retinoid X Receptor Ligands Enables Subtype and Heterodimer Preferences” (ACS Med Chem Lett, 2019).

Assay type in all cases: cell-based
The target in assay [1] is T1, Peroxisome proliferator-activated receptor delta (Homo sapiens) (UniProt Q03181).
T1 sequence (whole entry): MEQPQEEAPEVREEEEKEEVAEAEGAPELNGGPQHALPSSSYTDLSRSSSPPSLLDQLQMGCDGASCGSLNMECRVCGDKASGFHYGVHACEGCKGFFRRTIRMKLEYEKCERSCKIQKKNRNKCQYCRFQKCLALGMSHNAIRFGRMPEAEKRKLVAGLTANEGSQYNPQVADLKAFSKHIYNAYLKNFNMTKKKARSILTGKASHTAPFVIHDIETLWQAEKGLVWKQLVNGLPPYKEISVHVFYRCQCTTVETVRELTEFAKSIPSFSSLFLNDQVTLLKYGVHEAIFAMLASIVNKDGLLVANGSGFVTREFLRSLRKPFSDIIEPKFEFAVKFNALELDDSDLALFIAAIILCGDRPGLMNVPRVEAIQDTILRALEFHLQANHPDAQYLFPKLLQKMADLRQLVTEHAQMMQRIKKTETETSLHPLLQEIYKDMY
The assay can be described thus: Agonist activity at Gal4-LBD fused PPARbeta (unknown origin) expressed in HEK293T cells at 20 uM after 14 to 16 hrs by dual-Glo luciferase assay. Put shortly:
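Gal4-hybrid reporter gene selectivity panel of related nuclear receptors (PPARα/β/γ, RARα/β/γ) in HEK293T cells. Activity is read as mean fold activation versus 0.1% DMSO vehicle, n ≥ 2.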

Assay [2] can be described thus: Agonist activity at full-length human RXR/LXR expressed in HEK293T cells at 20 uM after 14 to 16 hrs by dual-glo luciferase reporter gene assay relative to untreated control. The conditions noted are these: HEK-293T, read-out: Activity. In short, it runs like this:
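RXR:LXR or RXR:PPARγ heterodimer reporter assay with test compound alone. Activation expressed relative to 0.1% DMSO vehicle. Three independent experiments, each in duplicate; mean reported.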
(In general: A reporter such as luciferase makes a cellular process visible.)

Assay [3] deals with T2, Retinoic acid receptor RXR-beta (Homo sapiens) (UniProt P28702).
T2 sequence (whole entry): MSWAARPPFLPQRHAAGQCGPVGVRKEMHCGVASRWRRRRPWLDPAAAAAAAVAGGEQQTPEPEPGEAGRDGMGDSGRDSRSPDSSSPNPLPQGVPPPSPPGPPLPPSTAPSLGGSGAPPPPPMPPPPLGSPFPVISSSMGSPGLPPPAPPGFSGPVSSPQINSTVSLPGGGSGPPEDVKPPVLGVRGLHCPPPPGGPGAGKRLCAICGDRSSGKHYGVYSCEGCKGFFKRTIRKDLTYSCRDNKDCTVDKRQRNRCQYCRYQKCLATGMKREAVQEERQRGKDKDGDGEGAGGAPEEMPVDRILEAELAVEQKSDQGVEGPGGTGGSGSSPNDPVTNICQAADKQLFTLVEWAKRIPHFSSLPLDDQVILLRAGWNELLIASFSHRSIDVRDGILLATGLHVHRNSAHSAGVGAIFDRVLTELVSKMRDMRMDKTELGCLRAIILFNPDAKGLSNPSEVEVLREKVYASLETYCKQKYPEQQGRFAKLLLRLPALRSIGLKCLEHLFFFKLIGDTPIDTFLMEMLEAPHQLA
The experiment in a line: Agonist activity at Gal4-LBD fused RXRbeta (unknown origin) expressed in HEK293T cells at 0.1 to 3 uM after 14 to 16 hrs in presence of RXR antagonist HX531 by dual-Glo luciferase reporter gene assay.

In assay [4] the target is T3, Retinoic acid receptor RXR-alpha (Homo sapiens) (UniProt P19793).
T3 sequence (whole entry): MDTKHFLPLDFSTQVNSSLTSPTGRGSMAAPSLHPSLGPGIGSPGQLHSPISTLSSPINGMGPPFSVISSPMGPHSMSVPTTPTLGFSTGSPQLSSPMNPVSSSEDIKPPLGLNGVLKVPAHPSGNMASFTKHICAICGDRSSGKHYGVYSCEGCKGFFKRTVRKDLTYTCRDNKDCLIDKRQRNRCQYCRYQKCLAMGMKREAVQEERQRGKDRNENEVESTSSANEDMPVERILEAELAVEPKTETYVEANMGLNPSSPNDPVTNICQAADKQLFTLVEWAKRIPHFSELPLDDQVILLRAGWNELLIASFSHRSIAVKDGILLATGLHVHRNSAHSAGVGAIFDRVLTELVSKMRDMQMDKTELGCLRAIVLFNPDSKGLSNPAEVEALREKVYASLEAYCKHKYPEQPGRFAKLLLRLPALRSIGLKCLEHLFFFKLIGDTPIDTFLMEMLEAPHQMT
The experiment in a line: Agonist activity at Gal4-LBD fused RXRalpha (unknown origin) expressed in HEK293T cells assessed as fold activation at 10 uM after 14 to 16 hrs by dual-Glo luciferase assay relative to untreated control. In short, it runs like this: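 Gal4-hybrid RXRα/β/γ reporter gene assays in HEK293T cells. Fold activation is the maximal fold activation versus 0.1% DMSO.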

Assay [5] deals with T4, Retinoic acid receptor RXR-gamma (Homo sapiens) (UniProt P48443).
T4 sequence (whole entry): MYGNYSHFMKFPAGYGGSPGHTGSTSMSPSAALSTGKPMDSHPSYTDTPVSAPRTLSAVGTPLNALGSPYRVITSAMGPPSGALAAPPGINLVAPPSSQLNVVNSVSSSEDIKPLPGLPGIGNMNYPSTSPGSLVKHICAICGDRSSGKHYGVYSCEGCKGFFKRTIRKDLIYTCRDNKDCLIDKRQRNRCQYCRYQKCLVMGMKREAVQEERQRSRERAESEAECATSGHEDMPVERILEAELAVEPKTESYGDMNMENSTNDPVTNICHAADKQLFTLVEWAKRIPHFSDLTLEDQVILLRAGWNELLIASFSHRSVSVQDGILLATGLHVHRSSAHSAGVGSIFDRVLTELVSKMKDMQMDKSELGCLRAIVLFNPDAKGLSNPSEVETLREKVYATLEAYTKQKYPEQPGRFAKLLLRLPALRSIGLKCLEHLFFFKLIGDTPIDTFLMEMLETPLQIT
The experiment in a line: Agonist activity at Gal4-LBD fused RXRgamma (unknown origin) expressed in HEK293T cells at 10 uM after 14 to 16 hrs by dual-Glo luciferase assay.

Active and inactive are the calls of the source. The calls are words filed in the database; no cut-off is given here.

As to `Cc1cc(-c2ccc(C(=O)O)cc2)cc(C(C)(C)C)c1`, the Activity result in assay [1] was “Active”. Besides, the activity at 20 µM in assay [2] came to 87%. As to `Cc1cc(-c2cc(C(F)(F)F)cc(C(F)(F)F)c2)ccc1CC(=O)O`, the Activity result in assay [3] is “inactive”. With `Cc1cc(-c2cc(C(C)(C)C)cc(C(C)(C)C)c2)ccc1C(=O)O`, in assay [4], the fold change (FC) turned out to be 3. The Activity entry in assay [5] was “inactive”.
